Published values of several laboratories.
Botulinum neurotoxin type A protease: Botulinum neurotoxin type A, protease (Clostridium botulinum, UniProt P0DPI0)
Slc6a3: Sodium-dependent dopamine transporter (Slc6a3, Rattus norvegicus, UniProt P23977)
Cnr1: Cannabinoid receptor 1 (Cnr1, Rattus norvegicus, UniProt P20272)
NA: Neuraminidase (NA, Influenza A virus, UniProt Q9IGQ6)

SMILES	target	read-out	mode	technique	setting	measurement	result
O=S(=O)(c1ccc(O)c2nc(Cl)ccc12)N1CCc2c(Cl)cccc21	Botulinum neurotoxin type A protease	enzyme activity	inhibitor			IC50	> 30000 nM
O=C1C=CC(=O)N1Cc1ccc(Cl)cc1Cl	Botulinum neurotoxin type A protease	enzyme activity	inhibitor			IC50	80000 nM
CC(N)C(=O)c1cccc(Cl)c1 (stereo not shown)	Slc6a3	transporter uptake	inhibitor	radiometric		IC50	399 nM
CN(C)CCc1c[nH]c2ccccc12	5-hydroxytryptamine receptor 1B (HTR1B, Homo sapiens, UniProt P28222)	ligand displacement		radioligand		Ki	130 nM
CC(Cc1cccc(Cl)c1)NC(C)(C)C (stereo not shown)	Slc6a3	transporter uptake	inhibitor	radiometric		IC50	938 nM
COC(=O)C(NC(=O)c1cn(CCCCCF)c2ccccc12)C(C)(C)C (stereo not shown)	Cnr1	ligand displacement		radioligand	cell membranes	IC50	2 nM
CC(C)NC(C)C(=O)c1cccc(Cl)c1 (stereo not shown)	Slc6a3	transporter uptake	inhibitor	radiometric		IC50	537 nM
CN1[C@H]2CC[C@@H]1[C@@H](c1cc(-c3ccccc3)no1)[C@H](OC(c1ccc(F)cc1)c1ccc(F)cc1)C2	Slc6a3	ligand displacement		radioligand	cell membranes	Ki	14 nM
CCCCCCC(C)(C)c1cc(O)c2c(c1)OC(C)(C)[C@@H]1CC=C(C)C[C@@H]21	Cnr1	ligand displacement		radioligand		Ki	0.9 nM
O=C1C=C(/C=C/c2ccc(O)c(O)c2)OC12C(c1cc3oc(=O)c4cc(O)c(O)cc4c3c(=O)o1)=Cc1cc(O)c(O)cc12 (stereo not shown)	NA	enzyme activity	inhibitor			IC50	8000 nM
CC(C)(C)C(NC(=O)c1cn(CCCCCF)c2ccccc12)C(=O)O (stereo not shown)	Cnr1	ligand displacement		radioligand	cell membranes	IC50	3340 nM
CC1=CC(=O)C2(O1)C(c1cc3oc(=O)c4cc(O)c(O)cc4c3c(=O)o1)=Cc1cc(O)c(O)cc12 (stereo not shown)	NA	enzyme activity	inhibitor			IC50	8100 nM
CCOC(=O)C1C(OC(c2ccc(F)cc2)c2ccc(F)cc2)CC2CCC1N2CCN (racemic)	Slc6a3	ligand displacement		radioligand	cell membranes	Ki	17.2 nM
